Test: Pharmacokinetics of CK and its metabolite 20
Format: in vivo, healthy Chinese volunteers
Procedure, shortened: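 Healthy adults given one oral tablet dose fasting (overnight, or 10 h in a crossover food-effect arm); 30 subjects from the 100/200/400 mg groups were pooled with 24 from 200 mg fasting periods. Plasma was stored at −70°C, extracted with MTBE plus internal standards and assayed by LC-MS/MS. Cmax was observed and AUClast calculated by linear trapezoid, each divided by dose. The metabolite/parent ratio was also calculated. Genotyping used Sequenom MassARRAY, and log-transformed values were compared by one-way ANOVA.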

[1] = ABCC4 rs1151471 CC, n = 2, mean (SD)

20(S)-PPD AUClast/D (ABCB1 rs1045642 AA, mean (SD)): 0.59 (0.42)
20(S)-PPD Cmax/D (ABCB1 rs1045642 AA, mean (SD)): 0.02 (0.02)
Ratio 20(S)-PPD/CK AUClast/D (ABCB1 rs1045642 AA, mean (SD)): 1.99 (1.55) %
Ratio 20(S)-PPD/CK Cmax/D (ABCB1 rs1045642 AA, mean (SD)): 0.54 (0.42) %
20(S)-PPD AUClast/D (ABCB1 rs1045642 AG, mean (SD)): 0.87 (0.93)
20(S)-PPD Cmax/D (ABCB1 rs1045642 AG, mean (SD)): 0.03 (0.03)
Ratio 20(S)-PPD/CK AUClast/D (ABCB1 rs1045642 AG, mean (SD)): 5.28 (8.05) %
Ratio 20(S)-PPD/CK Cmax/D (ABCB1 rs1045642 AG, mean (SD)): 1.49 (2.26) %
20(S)-PPD AUClast/D (ABCB1 rs1045642 GG, mean (SD)): 0.82 (0.62)
20(S)-PPD Cmax/D (ABCB1 rs1045642 GG, mean (SD)): 0.03 (0.02)
Ratio 20(S)-PPD/CK AUClast/D (ABCB1 rs1045642 GG, mean (SD)): 3.23 (2.77) %
Ratio 20(S)-PPD/CK Cmax/D (ABCB1 rs1045642 GG, mean (SD)): 0.80 (0.66) %
20(S)-PPD AUClast/D (ABCB1 rs1128503 AA, mean (SD)): 0.90 (0.79)
20(S)-PPD Cmax/D (ABCB1 rs1128503 AA, mean (SD)): 0.03 (0.03)
Ratio 20(S)-PPD/CK AUClast/D (ABCB1 rs1128503 AA, mean (SD)): 4.27 (5.15) %
Ratio 20(S)-PPD/CK Cmax/D (ABCB1 rs1128503 AA, mean (SD)): 1.30 (2.07) %
20(S)-PPD AUClast/D (ABCB1 rs1128503 AG, mean (SD)): 0.77 (0.80)
20(S)-PPD Cmax/D (ABCB1 rs1128503 AG, mean (SD)): 0.03 (0.03)
Ratio 20(S)-PPD/CK AUClast/D (ABCB1 rs1128503 AG, mean (SD)): 4.67 (7.55) %
Ratio 20(S)-PPD/CK Cmax/D (ABCB1 rs1128503 AG, mean (SD)): 1.12 (1.52) %
20(S)-PPD AUClast/D (ABCB1 rs1128503 GG, mean (SD)): 0.73 (0.70)
20(S)-PPD Cmax/D (ABCB1 rs1128503 GG, mean (SD)): 0.02 (0.02)
Ratio 20(S)-PPD/CK AUClast/D (ABCB1 rs1128503 GG, mean (SD)): 1.89 (0.94) %
Ratio 20(S)-PPD/CK Cmax/D (ABCB1 rs1128503 GG, mean (SD)): 0.46 (0.25) %
20(S)-PPD AUClast/D (ABCB1 rs2032582 AA, mean (SD)): 0.78 (0.53)
20(S)-PPD Cmax/D (ABCB1 rs2032582 AA, mean (SD)): 0.03 (0.02)
Ratio 20(S)-PPD/CK AUClast/D (ABCB1 rs2032582 AA, mean (SD)): 4.64 (7.42) %
Ratio 20(S)-PPD/CK Cmax/D (ABCB1 rs2032582 AA, mean (SD)): 1.20 (1.55) %
20(S)-PPD Cmax/D (ABCB1 rs2032582 CA, mean (SD)): 0.03 (0.03)
Ratio 20(S)-PPD/CK AUClast/D (ABCB1 rs2032582 CA, mean (SD)): 4.60 (7.08) %
Ratio 20(S)-PPD/CK Cmax/D (ABCB1 rs2032582 CA, mean (SD)): 1.34 (2.13) %
20(S)-PPD AUClast/D (ABCB1 rs2032582 CC, mean (SD)): 0.92 (0.62)
20(S)-PPD Cmax/D (ABCB1 rs2032582 CC, mean (SD)): 0.03 (0.02)
Ratio 20(S)-PPD/CK AUClast/D (ABCB1 rs2032582 CC, mean (SD)): 3.50 (2.84) %
Ratio 20(S)-PPD/CK Cmax/D (ABCB1 rs2032582 CC, mean (SD)): 0.74 (0.49) %
20(S)-PPD AUClast/D (ABCC2 rs717620 CC, mean (SD)): 0.64 (0.51)
20(S)-PPD Cmax/D (ABCC2 rs717620 CC, mean (SD)): 0.02 (0.02)
Ratio 20(S)-PPD/CK AUClast/D (ABCC2 rs717620 CC, mean (SD)): 3.02 (4.69) %
Ratio 20(S)-PPD/CK Cmax/D (ABCC2 rs717620 CC, mean (SD)): 0.77 (0.99) %
20(S)-PPD AUClast/D (ABCC2 rs717620 CT, mean (SD)): 1.09 (1.02)
20(S)-PPD Cmax/D (ABCC2 rs717620 CT, mean (SD)): 0.04 (0.04)
Ratio 20(S)-PPD/CK AUClast/D (ABCC2 rs717620 CT, mean (SD)): 6.00 (7.83) %
Ratio 20(S)-PPD/CK Cmax/D (ABCC2 rs717620 CT, mean (SD)): 1.65 (2.39) %
20(S)-PPD AUClast/D (ABCC2 rs2273697 GA, mean (SD)): 0.81 (0.63)
20(S)-PPD Cmax/D (ABCC2 rs2273697 GA, mean (SD)): 0.03 (0.02)
Ratio 20(S)-PPD/CK AUClast/D (ABCC2 rs2273697 GA, mean (SD)): 4.54 (6.68) %
Ratio 20(S)-PPD/CK Cmax/D (ABCC2 rs2273697 GA, mean (SD)): 0.96 (1.36) %
20(S)-PPD AUClast/D (ABCC2 rs2273697 GG, mean (SD)): 0.83 (0.84)
20(S)-PPD Cmax/D (ABCC2 rs2273697 GG, mean (SD)): 0.03 (0.03)
Ratio 20(S)-PPD/CK AUClast/D (ABCC2 rs2273697 GG, mean (SD)): 4.19 (6.15) %
Ratio 20(S)-PPD/CK Cmax/D (ABCC2 rs2273697 GG, mean (SD)): 1.22 (1.87) %
20(S)-PPD AUClast/D (ABCC2 rs2756109 GG, mean (SD)): 0.61 (0.41)
20(S)-PPD Cmax/D (ABCC2 rs2756109 GG, mean (SD)): 0.02 (0.02)
Ratio 20(S)-PPD/CK AUClast/D (ABCC2 rs2756109 GG, mean (SD)): 2.42 (1.84) %
20(S)-PPD AUClast/D (ABCC2 rs3740066 CC, mean (SD)): 0.64 (0.51)
20(S)-PPD Cmax/D (ABCC2 rs3740066 CC, mean (SD)): 0.02 (0.02)
Ratio 20(S)-PPD/CK AUClast/D (ABCC2 rs3740066 CC, mean (SD)): 3.03 (4.8) %
Ratio 20(S)-PPD/CK Cmax/D (ABCC2 rs3740066 CC, mean (SD)): 0.78 (1.02) %
20(S)-PPD AUClast/D (ABCC2 rs3740066 CT, mean (SD)): 1.06 (0.99)
20(S)-PPD Cmax/D (ABCC2 rs3740066 CT, mean (SD)): 0.04 (0.03)
Ratio 20(S)-PPD/CK AUClast/D (ABCC2 rs3740066 CT, mean (SD)): 5.95 (7.51) %
Ratio 20(S)-PPD/CK Cmax/D (ABCC2 rs3740066 CT, mean (SD)): 1.63 (2.29) %
20(S)-PPD AUClast/D (ABCC2 rs3740066 TT, n = 1): 0.58 (—)
20(S)-PPD Cmax/D (ABCC2 rs3740066 TT, n = 1): 0.01 (—)
Ratio 20(S)-PPD/CK AUClast/D (ABCC2 rs3740066 TT, n = 1): 1.04 (—) %
Ratio 20(S)-PPD/CK Cmax/D (ABCC2 rs3740066 TT, n = 1): 0.22 (—) %
20(S)-PPD AUClast/D (ABCC3 rs4148416 CC, mean (SD)): 0.77 (0.69)
20(S)-PPD Cmax/D (ABCC3 rs4148416 CC, mean (SD)): 0.03 (0.02)
Ratio 20(S)-PPD/CK AUClast/D (ABCC3 rs4148416 CC, mean (SD)): 3.64 (5.23) %
Ratio 20(S)-PPD/CK Cmax/D (ABCC3 rs4148416 CC, mean (SD)): 0.90 (1.07) %
20(S)-PPD AUClast/D (ABCC3 rs4148416 CT, mean (SD)): 0.99 (1.01)
20(S)-PPD Cmax/D (ABCC3 rs4148416 CT, mean (SD)): 0.04 (0.04)
Ratio 20(S)-PPD/CK AUClast/D (ABCC3 rs4148416 CT, mean (SD)): 6.12 (8.47) %
Ratio 20(S)-PPD/CK Cmax/D (ABCC3 rs4148416 CT, mean (SD)): 1.87 (2.85) %
20(S)-PPD AUClast/D (ABCC3 rs4793665 CT, mean (SD)): 0.61 (0.58)
20(S)-PPD Cmax/D (ABCC3 rs4793665 CT, mean (SD)): 0.02 (0.02)
Ratio 20(S)-PPD/CK AUClast/D (ABCC3 rs4793665 CT, mean (SD)): 2.27 (2.88) %
Ratio 20(S)-PPD/CK Cmax/D (ABCC3 rs4793665 CT, mean (SD)): 0.54 (0.52) %
20(S)-PPD AUClast/D (ABCC3 rs4793665 TT, mean (SD)): 0.89 (0.82)
20(S)-PPD Cmax/D (ABCC3 rs4793665 TT, mean (SD)): 0.03 (0.03)
Ratio 20(S)-PPD/CK AUClast/D (ABCC3 rs4793665 TT, mean (SD)): 4.86 (6.83) %
Ratio 20(S)-PPD/CK Cmax/D (ABCC3 rs4793665 TT, mean (SD)): 1.32 (1.92) %
20(S)-PPD AUClast/D (ABCC3 rs12051822 GA, mean (SD)): 1.17 (0.94)
20(S)-PPD Cmax/D (ABCC3 rs12051822 GA, mean (SD)): 0.04 (0.03)
Ratio 20(S)-PPD/CK AUClast/D (ABCC3 rs12051822 GA, mean (SD)): 6.84 (8.31) %
Ratio 20(S)-PPD/CK Cmax/D (ABCC3 rs12051822 GA, mean (SD)): 1.44 (1.56) %
20(S)-PPD AUClast/D (ABCC3 rs12051822 GG, mean (SD)): 0.74 (0.72)
20(S)-PPD Cmax/D (ABCC3 rs12051822 GG, mean (SD)): 0.03 (0.03)
Ratio 20(S)-PPD/CK AUClast/D (ABCC3 rs12051822 GG, mean (SD)): 3.60 (5.48) %
Ratio 20(S)-PPD/CK Cmax/D (ABCC3 rs12051822 GG, mean (SD)): 1.09 (1.81) %
20(S)-PPD AUClast/D [1]: 2.65 (1.59)
20(S)-PPD Cmax/D [1]: 0.09 (0.03)
Ratio 20(S)-PPD/CK AUClast/D [1]: 20.61 (14.96) %
Ratio 20(S)-PPD/CK Cmax/D [1]: 4.33 (2.43) %
20(S)-PPD AUClast/D (ABCC4 rs1151471 TC, mean (SD)): 0.99 (0.81)
20(S)-PPD Cmax/D (ABCC4 rs1151471 TC, mean (SD)): 0.04 (0.03)
Ratio 20(S)-PPD/CK AUClast/D (ABCC4 rs1151471 TC, mean (SD)): 5.99 (7.30) %
Ratio 20(S)-PPD/CK Cmax/D (ABCC4 rs1151471 TC, mean (SD)): 1.83 (2.49) %
20(S)-PPD AUClast/D (ABCC4 rs1151471 TT, mean (SD)): 0.58 (0.54)
20(S)-PPD Cmax/D (ABCC4 rs1151471 TT, mean (SD)): 0.02 (0.02)
SMILES: CC(C)=CCC[C@](C)(O)[C@H]1CC[C@]2(C)[C@@H]1[C@H](O)C[C@@H]1[C@@]3(C)CC[C@H](O)C(C)(C)[C@@H]3CC[C@]12C [20(S)-PPD, 20(S)-protopanaxadiol]

From article PMC6606825 (Journal of Ginseng Research, 2018)
